# Assays:
# Type in all cases: functional
# Mycobacterium kansasii [1] = assay: Antitubercular activity against Mycobacterium kansasii CNCTC My 235/80 assessed as inhibition of bacterial growth measured after 14 days of incubation by Sulas semisynthetic medium based assay; details: CNCTC My 235/80, 336 h, time 14 day
# In short: (§1)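 Micromethod in Sula's semisynthetic medium. MIC is the lowest concentration inhibiting >99% of the mycobacterial population. Isoniazid was the standard.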
# [2] = system: Mycobacterium tuberculosis; assay: Antitubercular activity against Mycobacterium tuberculosis CNCTC My 331/88 (H37Rv) assessed as inhibition of bacterial growth measured after 21 days of incubation by Sulas semisynthetic medium based assay; details: 504 h, time 21 day
# In short: (§2)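 Micromethod MIC in Sula's semisynthetic medium. MIC is the lowest concentration inhibiting >99% of the mycobacterial population. Isoniazid was the standard drug.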
# Mycobacterium avium [3] = assay: Antitubercular activity against Mycobacterium avium CNCTC My 330/88 assessed as inhibition of bacterial growth measured after 21 days of incubation by Sulas semisynthetic medium based assay; details: CNCTC My 330/88, 504 h, time 21 day
# In short: (§3)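 M. avium was tested by the micromethod in Sula's semisynthetic medium. Compounds in DMSO at 1000 to 0.5 μmol/L. Incubation at 37 °C, read at 14 and 21 days. MIC is the lowest concentration giving >99% growth inhibition.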
# Mycobacterium kansasii [4] = assay: Antitubercular activity against Mycobacterium kansasii CNCTC My 235/80 assessed as inhibition of bacterial growth measured after 21 days of incubation by Sulas semisynthetic medium based assay; details: CNCTC My 235/80, 504 h, time 21 day; in short: as §1
# Mycobacterium kansasii [5] = assay: Antitubercular activity against Mycobacterium kansasii CNCTC My 235/80 assessed as inhibition of bacterial growth measured after 7 days of incubation by Sulas semisynthetic medium based assay; details: CNCTC My 235/80, 168 h, time 7 day; in short: as §1
# Mycobacterium avium [6] = assay: Antitubercular activity against Mycobacterium avium CNCTC My 330/88 assessed as inhibition of bacterial growth measured after 14 days of incubation by Sulas semisynthetic medium based assay; details: CNCTC My 330/88, 336 h, time 14 day; in short: as §3
# [7] = system: Mycobacterium tuberculosis; assay: Antitubercular activity against Mycobacterium tuberculosis CNCTC My 331/88 (H37Rv) assessed as inhibition of bacterial growth measured after 14 days of incubation by Sulas semisynthetic medium based assay; details: 336 h, time 14 day; in short: as §2
SMILES,MIC99 (Mycobacterium kansasii [1]),MIC99 [2],MIC99 (Mycobacterium avium [3]),MIC99 (Mycobacterium kansasii [4]),MIC99 (Mycobacterium kansasii [5]),MIC99 (Mycobacterium avium [6]),MIC99 [7]
COCCN(C)c1nc2ncn(Cc3ccc4ccccc4c3)c2c(=O)[nH]1,> 500 µM,> 500 µM,> 500 µM,> 500 µM,> 500 µM,> 500 µM,> 500 µM
O=c1[nH]c(N2CCOCC2)nc2ncn(Cc3ccc(Cl)cc3)c12,250 µM,> 500 µM,> 500 µM,> 500 µM,125 µM,> 500 µM,> 500 µM
O=c1[nH]c(N2CCOCC2)nc2ccn(Cc3ccc4ccccc4c3)c12,> 500 µM,> 500 µM,> 500 µM,> 500 µM,> 500 µM,> 500 µM,> 500 µM
c1ccc2cc(Cn3cnc4nc(N5CCOCC5)nc(N5CCOCC5)c43)ccc2c1,125 µM,125 µM,500 µM,250 µM,125 µM,250 µM,125 µM
O=c1[nH]c(NC2CC2)nc2ncn(Cc3ccc4ccccc4c3)c12,> 500 µM,> 500 µM,> 500 µM,> 500 µM,> 500 µM,> 500 µM,> 500 µM
CN(C)CCNc1nc(N2CCOCC2)nc2ncn(Cc3ccc4ccccc4c3)c12,125 µM,64 µM,500 µM,125 µM,64 µM,500 µM,32 µM
c1ccc2cc(Cn3cnc4nc(N5CCOCC5)nc(NCc5ccncc5)c43)ccc2c1,64 µM,8 µM,500 µM,64 µM,64 µM,250 µM,8 µM
O=c1[nH]c(N2CCOCC2)nc2ncn(-c3cccc4c3sc3ccccc34)c12,> 250 µM,> 250 µM,> 250 µM,> 250 µM,> 250 µM,> 250 µM,> 250 µM
O=c1[nH]c(N2CCOCC2)nc2c1ncn2Cc1ccc2ccccc2c1,> 250 µM,> 250 µM,> 250 µM,> 250 µM,> 250 µM,> 250 µM,> 250 µM
S=c1[nH]c(=S)c2c(ncn2Cc2ccc3ccccc3c2)[nH]1,> 500 µM,> 500 µM,> 500 µM,> 500 µM,> 500 µM,> 500 µM,> 500 µM
O=c1[nH]c(NCCO)nc2ncn(Cc3ccc4ccccc4c3)c12,> 500 µM,> 500 µM,> 500 µM,> 500 µM,> 500 µM,> 500 µM,> 500 µM
O=c1[nH]c(N2CCOCC2)nc2ncn(Cc3cccc4ccccc34)c12,> 500 µM,> 500 µM,> 500 µM,> 500 µM,> 500 µM,> 500 µM,> 500 µM
CN(C)c1nc2ncn(Cc3ccc4ccccc4c3)c2c(=O)[nH]1,> 500 µM,> 500 µM,> 500 µM,> 500 µM,> 500 µM,> 500 µM,> 500 µM
Oc1nc(N2CCOCC2)nc2ncn(Cc3ccccc3)c12,> 500 µM,> 500 µM,> 500 µM,> 500 µM,> 500 µM,> 500 µM,> 500 µM
Cn1c(N2CCOCC2)nc2ncn(Cc3ccc4ccccc4c3)c2c1=O,> 500 µM,64 µM,> 500 µM,> 500 µM,,> 500 µM,32 µM
COc1ccc(Cn2cnc3nc(N4CCOCC4)[nH]c(=O)c32)cc1,> 500 µM,64 µM,> 500 µM,> 500 µM,,> 500 µM,32 µM

SMILES,MIC99 (Mycobacterium kansasii [1]),MIC99 [2],MIC99 (Mycobacterium avium [3]),MIC99 (Mycobacterium kansasii [4]),MIC99 (Mycobacterium kansasii [5]),MIC99 (Mycobacterium avium [6]),MIC99 [7]
O=c1[nH]cnc2ncn(Cc3ccc4ccccc4c3)c12,> 500 µM,> 500 µM,> 500 µM,> 500 µM,125 µM,> 500 µM,> 500 µM
O=c1[nH]c(N2CCOCC2)nc2ncn(-c3ccsc3)c12,> 500 µM,> 500 µM,> 500 µM,,> 500 µM,> 500 µM,> 500 µM
Clc1ncnc2ncn(Cc3ccc4ccccc4c3)c12,> 1000 µM,125 µM,> 1000 µM,> 1000 µM,1000 µM,> 1000 µM,125 µM
O=c1[nH]c(N2CCOCC2)nc2c1ncn2Cc1ccc(Cl)c(Cl)c1,> 250 µM,> 250 µM,> 250 µM,> 250 µM,> 250 µM,> 250 µM,> 250 µM
O=c1[nH]c(N2CCOCC2)nc2c1ncn2Cc1ccccc1,> 500 µM,> 500 µM,> 500 µM,> 500 µM,> 500 µM,> 500 µM,> 500 µM
COc1cccc(Cn2cnc3c(=O)[nH]c(N4CCOCC4)nc32)c1,> 500 µM,> 500 µM,> 500 µM,> 500 µM,> 500 µM,> 500 µM,> 500 µM
CN1CCN(c2nc3ncn(Cc4ccc5ccccc5c4)c3c(=O)[nH]2)CC1,500 µM,500 µM,> 500 µM,500 µM,250 µM,> 500 µM,250 µM
COc1cccc(Cn2cnc3nc(N4CCOCC4)[nH]c(=O)c32)c1,> 500 µM,> 500 µM,> 500 µM,> 500 µM,> 500 µM,,500 µM
S=c1[nH]cnc2ncn(Cc3ccc4ccccc4c3)c12,> 500 µM,> 500 µM,> 500 µM,> 500 µM,> 500 µM,> 500 µM,> 500 µM
O=c1[nH]c(N2CC3(COC3)C2)nc2ncn(Cc3ccc4ccccc4c3)c12,> 500 µM,> 500 µM,> 500 µM,> 500 µM,> 500 µM,> 500 µM,> 500 µM
CC(C)c1ccc(Cn2cnc3c(=O)[nH]c(N4CCOCC4)nc32)cc1,> 250 µM,> 250 µM,> 250 µM,> 250 µM,> 250 µM,> 250 µM,125 µM
O=c1[nH]c(NC2CCC2)nc2ncn(Cc3ccc4ccccc4c3)c12,> 500 µM,> 500 µM,> 500 µM,> 500 µM,> 500 µM,> 500 µM,> 500 µM
COCCNc1nc2ncn(Cc3ccc4ccccc4c3)c2c(=O)[nH]1,> 500 µM,> 500 µM,> 500 µM,> 500 µM,> 500 µM,> 500 µM,> 500 µM
O=c1[nH]c(N2CCOCC2)nc2c1ncn2Cc1ccc(Cl)cc1,> 500 µM,> 500 µM,> 500 µM,> 500 µM,> 500 µM,> 500 µM,> 500 µM
O=c1[nH]c(N2CCCC2)nc2ncn(Cc3ccc4ccccc4c3)c12,> 500 µM,16 µM,> 500 µM,> 500 µM,> 500 µM,> 500 µM,8 µM
COc1ccc(Cn2cnc3c(=O)[nH]c(N4CCOCC4)nc32)cc1,> 500 µM,> 500 µM,> 500 µM,> 500 µM,> 500 µM,> 500 µM,> 500 µM
